In brackets after ≈: the same amount, converted by molar mass.
System: Plasmodium falciparum
Test: Minimum inhibitory concentration against schizont maturation in Plasmodium falciparum NF-54
Format: functional
Outline: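 Rieckmann micro-assay with P. falciparum NF-54 cultured in RPMI-1640 (25 mM HEPES, 1% D-glucose, 0.23% NaHCO3, 10% heat-inactivated human serum), sorbitol-synchronized to ring stage. Start at ~1% parasitaemia, 3% haematocrit; compounds 0.25–50 µg/mL in duplicate, 37 °C candle jar, 36–40 h. Giemsa smears scored by microscopy; MIC = lowest concentration blocking complete maturation to schizonts.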

Q: With `O=[N+]([O-])c1cccc(-c2cc(-c3ccncc3)nc(N3CCN(c4ccccc4)CC3)n2)c1` as the molecule, how does the MIC read?
A: The MIC was 10 µg/mL (≈ 22.8 µM).

Q: Which MIC does the source give for `COc1ccc(-c2cc(-c3ccncc3)nc(N3CCN(c4ccccc4)CC3)n2)cc1` here?
A: The MIC was 2 µg/mL (≈ 4.72 µM).

Q: How did the MIC turn out when `Clc1ccc(-c2cc(-c3ccncc3)nc(N3CCN(Cc4ccccc4)CC3)n2)cc1` was run?
A: The MIC was 10 µg/mL (≈ 22.6 µM).

Q: `COc1cc(-c2cc(-c3ccncc3)nc(N3CCN(c4ccccc4)CC3)n2)cc(OC)c1OC` was tested. Which MIC did it give?
A: The MIC was 50 µg/mL (≈ 103 µM).

Q: Which MIC does the source give for `COc1cc(OC)c(-c2cc(-c3ccncc3)nc(N3CCN(c4ccccc4)CC3)n2)cc1OC` here?
A: The MIC was 10 µg/mL (≈ 20.7 µM).

Q: Which MIC does the source give for `CSc1ccc(-c2cc(-c3ccncc3)nc(N3CCN(C)CC3)n2)cc1` here?
A: The MIC was 1 µg/mL (≈ 2.65 µM).

Q: Which MIC does the source give for `c1ccc(CN2CCN(c3nc(-c4ccccc4)cc(-c4ccncc4)n3)CC2)cc1` here?
A: Its MIC is 2 µg/mL (≈ 4.91 µM).

Q: `Cc1ccc(-c2cc(-c3ccncc3)nc(N3CCN(c4ccccc4)CC3)n2)cc1C` was tested. Which MIC did it give?
A: The MIC was 2 µg/mL (≈ 4.74 µM).

Q: For `Cc1ccc(-c2cc(-c3ccncc3)nc(N3CCN(c4ccccc4)CC3)n2)cc1`, which MIC is on record?
A: The MIC was 1 µg/mL (≈ 2.45 µM).

Q: Which MIC does the source give for `CSc1ccc(-c2cc(-c3ccncc3)nc(N3CCN(Cc4ccccc4)CC3)n2)cc1` here?
A: Its MIC is 2 µg/mL (≈ 4.41 µM).

Q: With `COc1cc(-c2cc(-c3ccncc3)nc(N3CCN(Cc4ccccc4)CC3)n2)cc(OC)c1OC` as the molecule, how does the MIC read?
A: The MIC was 10 µg/mL (≈ 20.1 µM).

Q: How did the MIC turn out when `Clc1ccc(-c2cc(-c3ccncc3)nc(N3CCN(c4ccccc4)CC3)n2)cc1` was run?
A: Its MIC is 10 µg/mL (≈ 23.4 µM).

Q: Which MIC does the source give for `Cc1ccc(-c2cc(-c3ccncc3)nc(N3CCN(C)CC3)n2)cc1` here?
A: Its MIC is 1 µg/mL (≈ 2.89 µM).

Q: With `COc1ccc(OC)c(-c2cc(-c3ccncc3)nc(N3CCN(c4ccccc4)CC3)n2)c1` as the molecule, how does the MIC read?
A: Its MIC is 2 µg/mL (≈ 4.41 µM).

Q: Which MIC does the source give for `COc1ccc(OC)c(-c2cc(-c3ccncc3)nc(N3CCN(Cc4ccccc4)CC3)n2)c1` here?
A: The MIC was 1 µg/mL (≈ 2.14 µM).

Q: For `COc1cc(OC)c(-c2cc(-c3ccncc3)nc(N3CCN(C)CC3)n2)cc1OC`, which MIC is on record?
A: Its MIC is 2 µg/mL (≈ 4.74 µM).

Q: Which MIC does the source give for `COc1ccc(OC)c(-c2cc(-c3ccncc3)nc(N3CCN(C)CC3)n2)c1` here?
A: The MIC was 0.5 µg/mL (≈ 1.28 µM).

Q: How did the MIC turn out when `Cc1ccc(-c2cc(-c3ccncc3)nc(N3CCN(Cc4ccccc4)CC3)n2)cc1C` was run?
A: The MIC was 1 µg/mL (≈ 2.3 µM).

Q: Which MIC does the source give for `c1ccc(-c2cc(-c3ccncc3)nc(N3CCN(c4ccccc4)CC3)n2)cc1` here?
A: Its MIC is 10 µg/mL (≈ 25.4 µM).

Q: How did the MIC turn out when `CSc1ccc(-c2cc(-c3ccncc3)nc(N3CCN(c4ccccc4)CC3)n2)cc1` was run?
A: Its MIC is 10 µg/mL (≈ 22.7 µM).

Q: For `O=[N+]([O-])c1cccc(-c2cc(-c3ccncc3)nc(N3CCN(Cc4ccccc4)CC3)n2)c1`, which MIC is on record?
A: The MIC was 2 µg/mL (≈ 4.42 µM).

Q: Which MIC does the source give for `COc1ccc(-c2cc(-c3ccncc3)nc(N3CCN(C)CC3)n2)cc1` here?
A: The MIC was 1 µg/mL (≈ 2.77 µM).

Q: With `CN1CCN(c2nc(-c3ccncc3)cc(-c3cccc([N+](=O)[O-])c3)n2)CC1` as the molecule, how does the MIC read?
A: Its MIC is 1 µg/mL (≈ 2.66 µM).

Q: Which MIC does the source give for `Cc1ccc(-c2cc(-c3ccncc3)nc(N3CCN(C)CC3)n2)cc1C` here?
A: The MIC was 0.5 µg/mL (≈ 1.39 µM).

Q: With `Cc1ccc(-c2cc(-c3ccncc3)nc(N3CCN(Cc4ccccc4)CC3)n2)cc1` as the molecule, how does the MIC read?
A: The MIC was 2 µg/mL (≈ 4.74 µM).

Q: Which MIC does the source give for `COc1cc(-c2cc(-c3ccncc3)nc(N3CCN(C)CC3)n2)cc(OC)c1OC` here?
A: The MIC was 10 µg/mL (≈ 23.7 µM).

Q: With `CN1CCN(c2nc(-c3ccccc3)cc(-c3ccncc3)n2)CC1` as the molecule, how does the MIC read?
A: The MIC was 1 µg/mL (≈ 3.02 µM).

Q: `COc1cc(OC)c(-c2cc(-c3ccncc3)nc(N3CCN(Cc4ccccc4)CC3)n2)cc1OC` was tested. Which MIC did it give?
A: The MIC was 2 µg/mL (≈ 4.02 µM).

Q: For `CN1CCN(c2nc(-c3ccncc3)cc(-c3ccc(Cl)cc3)n2)CC1`, which MIC is on record?
A: The MIC was 2 µg/mL (≈ 5.47 µM).

Q: For `COc1ccc(-c2cc(-c3ccncc3)nc(N3CCN(Cc4ccccc4)CC3)n2)cc1`, which MIC is on record?
A: Its MIC is 1 µg/mL (≈ 2.29 µM).

Q: How did the MIC turn out when `CCc1nc(N)nc(N)c1-c1ccc(Cl)cc1` [PYRIMETHAMINE] was run?
A: Its MIC is 10 µg/mL (≈ 40.2 µM).

— ChEMBL document CHEMBL1139633, “Antimalarial activity and synthesis of new trisubstituted pyrimidines” (2005)
